Results taken from ChEMBL document CHEMBL1137561 (J Med Chem, 2007).

Assays:
[1] = tested on: Human immunodeficiency virus 1; test: Antiviral activity against HIV1 with reverse transcriptase Y188L mutation in MT4 cells assessed as inhibition of viral induced cytopathic effect by MTT method; format: functional, organism-based; settings: Human immunodeficiency virus 1, MT4
Method in brief: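 MT-4 cells infected with the HIV-1 NNRTI-resistant mutant strain. Viable cells scored at day 5 post-infection by the MTT tetrazolium colorimetric method. Values are means ± SD from at least two experiments.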

[2] = tested on: Human immunodeficiency virus 1; test: Antiviral activity against HIV1 with reverse transcriptase IRLL98 mutation in MT4 cells assessed as inhibition of viral induced cytopathic effect by MTT method; format: functional, organism-based; settings: Human immunodeficiency virus 1, MT4
[3] = tested on: Human immunodeficiency virus 1; test: Antiviral activity against HIV1 NL43 in MT4 cells assessed as inhibition of viral induced cytopathic effect after 5 days by MTT method; settings: Human immunodeficiency virus 1, NL43, MT4, 120 h
[4] = molecular target: Human immunodeficiency virus type 1 reverse transcriptase (Human immunodeficiency virus 1, UniProt Q72547, V106A); test: Inhibition of HIV1 reverse transcriptase V106A mutant
[5] = Selectivity index, ratio of CC50 for MT4 cells to EC50 for HIV1 NL43 infected MT4 cells; format: functional
[6] = Cytotoxicity against MT4 cells after 4 days by MTT method; format: cell-based; settings: human
Method in brief: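 Mock-infected (noninfected) MT-4 cells, run in parallel with the antiviral test. Viable cells read by the MTT tetrazolium colorimetric method. […] Means ± SD from at least two experiments. The top concentration was limited where compounds precipitated in the culture medium.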

[7] = tested on: Human immunodeficiency virus 1; test: Antiviral activity against HIV1 with reverse transcriptase K103N mutation in MT4 cells assessed as inhibition of viral induced cytopathic effect by MTT method; format: functional, organism-based; settings: Human immunodeficiency virus 1, MT4
Method in brief: (§1)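 MT-4 cells infected with the HIV-1 NNRTI-resistant mutant strain. Viable cells scored at day 5 post-infection by the MTT tetrazolium colorimetric method. […] Values are means ± SD from at least two experiments.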

[8] = molecular target: Human immunodeficiency virus type 1 reverse transcriptase (Human immunodeficiency virus 1, UniProt Q72547, L100I); test: Inhibition of HIV1 reverse transcriptase L100I mutant
[9] = molecular target: Human immunodeficiency virus type 1 reverse transcriptase (Human immunodeficiency virus 1, UniProt Q72547, V179D); test: Inhibition of HIV1 reverse transcriptase V179D mutant
[10] = Resistance index, Ratio of EC50 for drug-resistant HIV1 with RT IRLL98 mutation in MT4 cells to EC50 for HIV1 NL43 in MT4 cells
[11] = tested on: Human immunodeficiency virus 1; test: Antiviral activity against HIV1 with reverse transcriptase Y181C mutation in MT4 cells assessed as inhibition of viral induced cytopathic effect by MTT method; format: functional, organism-based; settings: Human immunodeficiency virus 1, MT4; method in brief: as §1
[12] = Inhibition of HIV1 reverse transcriptase Y1811 mutant; set-up: species or system Human immunodeficiency virus 1
Method in brief: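 Recombinant HIV-1 RT Y181I mutant, purified to >95%, 10 min preincubation with inhibitor. Radioactive nucleotide incorporation into poly(rA)/oligo(dT) 10:1 was followed at varied nucleotide substrate levels, sampling every 2 min for initial velocities. Inhibitor spanned 0.2–5 Ki. Ki came from Lineweaver-Burk and Dixon plots. Means ± SD of at least three experiments.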

[13] = molecular target: Human immunodeficiency virus type 1 reverse transcriptase (Human immunodeficiency virus 1, UniProt Q72547, Y188L); test: Inhibition of HIV1 reverse transcriptase Y188L mutant
[14] = Resistance index, Ratio of EC50 for drug-resistant HIV1 with RT K103N mutation in MT4 cells to EC50 for HIV1 NL43 in MT4 cells
[15] = molecular target: Human immunodeficiency virus type 1 reverse transcriptase (Human immunodeficiency virus 1, UniProt Q72547, K103N); test: Inhibition of HIV1 reverse transcriptase K103N mutant
[16] = Resistance index, Ratio of EC50 for drug-resistant HIV1 with RT Y181C mutation in MT4 cells to EC50 for HIV1 NL43 in MT4 cells
[17] = molecular target: Human immunodeficiency virus type 1 reverse transcriptase (Human immunodeficiency virus 1, UniProt Q72547); test: Inhibition of wild type HIV1 3B reverse transcriptase
[18] = Resistance index, Ratio of EC50 for drug-resistant HIV1 with RT Y188L mutation in MT4 cells to EC50 for HIV1 NL43 in MT4 cells

SMILES | EC50 [1] [nM] | EC50 [2] [nM] | EC50 [3] [nM] | Ki [4] [nM] | Ratio CC50/EC50 [5] | CC50 at 96 h [6] [nM] | EC50 [7] [nM] | Ki [8] [nM] | Ki [9] [nM] | Ratio EC50 [10] | EC50 [11] [nM] | Ki [12] [nM] | Ki [13] [nM] | Ratio EC50 [14] | Ki [15] [nM] | Ratio EC50 [16] | Ki [17] [nM] | Fold change [14] | Fold change [16] | Ratio EC50 [18]
Cc1c(Cc2c(F)cccc2F)nc(N2CCC(C)CC2)[nH]c1=O | > 10000 | > 10000 | 100 | 500 | >750 | > 75000 | > 10000 |  |  |  |  |  |  |  |  |  |  |  |  | 
CCC(c1cc(=O)[nH]c(N(C)C)n1)c1c(F)cccc1F (configuration not stated) | > 10000 | 1600 | 2 | 140 | 36500 | 73000 | 180 | 3300 | 30 | 800 | 430 | > 20000 | 5000 | 90 | 10000 | 215 | 100 |  |  | 
CCCN(C)c1nc(C(C)c2c(F)cccc2F)cc(=O)[nH]1 (configuration not stated) | > 10000 | 150 | 0.6 |  | >135000 | > 81000 | 80 |  |  | 250 | 50 |  |  |  |  |  |  | 133 | 83 | 
Cc1c(Cc2c(F)cccc2F)nc(N2CCCCC2)[nH]c1=O | 10000 | 820 | 3 |  | >26000 | > 78000 | > 10000 |  |  | 273 | 140 |  |  |  |  | 47 |  |  |  | 3333
Cc1c(Cc2c(F)cccc2F)nc(N2CCOCC2)[nH]c1=O | > 10000 | > 10000 | 26 | 400 | >3000 | > 78000 | > 10000 | 900 | 8300 |  | > 10000 | > 20000 | > 20000 |  | > 20000 |  | 50 |  |  | 
Cc1c(Cc2c(F)cccc2F)nc(N2CCN(c3ccccn3)CC2)[nH]c1=O |  |  | 12 | 10 | >5250 | > 63000 |  | > 20000 | 10 |  |  | > 20000 | 490 |  | > 20000 |  | 50 |  |  | 
Cc1c(Cc2c(F)cccc2F)nc(N2CCCCC2C)[nH]c1=O (configuration not stated) | > 10000 | 1400 | 9 |  | 8333 | 75000 | > 10000 |  |  | 156 | 140 |  |  |  |  | 16 |  |  |  | 
Cc1c(Cc2c(F)cccc2F)nc(N(C)C2CCCCC2)[nH]c1=O | 6200 | 2000 | 9 |  | >8000 | > 72000 | 4400 |  |  | 222 | 140 |  |  | 489 |  | 16 |  |  |  | 689
CN1CCN(c2nc(Cc3c(F)cccc3F)cc(=O)[nH]2)CC1 |  |  | 6090 | > 40000 | >13 | > 78000 |  | > 20000 | > 40000 |  |  | > 20000 | > 20000 |  | > 20000 |  | 11200 |  |  | 
O=c1cc(Cc2c(F)cccc2F)nc(N2CCOCC2)[nH]1 | > 10000 | > 10000 | 211 | 2900 | >384 | > 81000 | > 10000 | 15000 |  |  | > 10000 | > 20000 | > 20000 |  | > 20000 |  | 700 |  |  | 
Cc1c(Cc2c(F)cccc2F)nc(N(C)C)[nH]c1=O | > 10000 | 500 | 5 | 700 | >17800 | > 89000 | 2400 | 10000 | 1600 | 100 | 1820 | > 20000 | 11000 | 480 | 9000 | 364 | 100 |  |  | 
Cc1ccnc2c1NC(=O)c1cccnc1N2C1CC1 [NEVIRAPINE] |  | 9900 | 80 |  |  | > 7000 | 1800 |  |  |  | 870 | 35000 |  |  |  |  |  |  |  | 
O=c1cc(Cc2c(F)cccc2F)nc(N2CCCCCC2)[nH]1 | > 10000 | 1400 | 22 |  | >3545 | > 78000 | > 10000 |  |  | 64 | 430 |  |  |  |  | 19 |  |  |  | 
Cc1c(Cc2c(F)cccc2F)nc(N2CCCCCC2)[nH]c1=O | > 10000 | 1700 | 50 | 500 | >1500 | > 75000 | > 10000 |  |  | 34 | 570 |  |  |  |  | 11 |  |  |  | 
Cc1c(C(C)c2c(F)cccc2F)nc(N2CCC(C)CC2)[nH]c1=O (configuration not stated) | 220 | 300 | 2 |  | 27000 | 54000 | 322 |  |  | 150 | 10 |  |  | 161 |  | 5 |  |  |  | 110
COc1ccccc1N1CCN(c2nc(Cc3c(F)cccc3F)c(C)c(=O)[nH]2)CC1 |  |  | 218 | 500 | 170 | 37000 |  | 10000 | 5000 |  |  | > 20000 | 25700 |  | > 20000 |  | 250 |  |  | 
Cc1c(C(C)c2c(F)cccc2F)nc(N2CCCC2)[nH]c1=O (configuration not stated) | > 10000 | 200 | 2 |  | >39000 | > 78000 | 155 |  |  | 100 | 71 |  |  | 77 |  | 35 |  |  |  | 
CCN(C)c1nc(Cc2c(F)cccc2F)cc(=O)[nH]1 | > 10000 | 2000 | 13 |  | >6846 | > 89000 | > 10000 |  |  | 154 | 500 |  |  |  |  | 38 |  |  |  | 
Cc1c(Cc2c(F)cccc2N2CCCC2)nc(N2CCCC2)[nH]c1=O |  |  | 620 | 500 | >113 | > 70000 |  |  |  |  |  |  |  |  |  |  |  |  |  | 
Cc1c(Cc2c(F)cccc2F)nc(N2CCCC(C)C2)[nH]c1=O (configuration not stated) | > 10000 | 2100 | 18 |  | >4167 | > 75000 | > 10000 |  |  | 117 | 570 |  |  |  |  | 32 |  |  |  | 
Cc1c(Cc2c(F)cccc2F)nc(N2CCN(C)CC2)[nH]c1=O |  |  | 598 | 900 | >125 | > 75000 |  |  | > 40000 |  |  |  |  |  |  |  | 2000 |  |  | 
Cc1c(Cc2c(F)cccc2F)nc(N2CCSCC2)[nH]c1=O | > 10000 | > 10000 | 4 | 90 | >18500 | > 74000 | > 10000 | 5000 | 40000 |  | > 10000 | > 20000 | > 20000 |  | > 20000 |  | 150 |  |  | 
CC(c1cc(=O)[nH]c(N(C)C)n1)c1c(F)cccc1F (configuration not stated) | > 10000 | 670 | 1 | 500 | 89000 | 89000 | 120 |  |  | 670 | 260 |  |  | 120 |  | 260 |  |  |  | 
